In ChEMBL document CHEMBL1141351, “Inhibitors of osteoclast differentiation from Cephalotaxus koreana” (J Nat Prod, 2007) one finds inhibition and IC50 data, which are given here for eight compounds.

Experiment [1] has as its system Osteoclast. Put plainly: Inhibition of ICR mouse osteoclast differentiation at 1.0 ug/mL. The experiment is classed as functional. The procedure, abridged: (§1)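 Co-culture of bone marrow cells (femora, 6-week-old ddY mice; 2.5×10^5 cells/cm²) with calvarial osteoblastic cells (newborn ICR mice, collagenase digestion; 4 × 10⁴ cells/cm²) in α-MEM/10% FBS with 1,25(OH)₂D₃ (1 × 10⁻⁸ M) and dexamethasone (1 × 10⁻⁷ M). DMSO stocks (2 mg/mL) were filter-sterilized and added at 0.1 or 1.0 μg/mL. Medium was changed every 2 days. On day 6, cells were formaldehyde-fixed and TRAP-stained. TRAP(+) multinucleated cells with >6–7 nuclei were counted. Results are % inhibition versus control, as mean ± SD of three replicates, with Student's t-test.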

Experiment [2] deals with Osteoclast. Put plainly: Inhibition of ICR mouse osteoclast differentiation at 0.1 ug/mL. It is filed as functional. The procedure, abridged:
as §1

For experiment [3], the system named is Osteoclast. Put plainly: Induction of mouse osteoclast apoptosis. The experiment is classed as functional, cell-based.

Consider `O=c1cc(-c2ccc(O)cc2)oc2c(O)c(O)cc(O[C@@H]3O[C@H](CO)[C@@H](O)[C@H](O)[C@H]3O)c12`, for which, in the experiment with Osteoclast [1], the inhibition (as a rule, how much of the control response was suppressed) at 1 µg/mL came to 86%. In addition, the inhibition at 0.1 µg/mL with Osteoclast [2] turned out to be 63%.

On to `CC(=O)OC[C@H]1O[C@@H](Oc2c(-c3ccc(O)c(O)c3)oc3cc(O)cc(O)c3c2=O)[C@H](O)[C@@H](O)[C@@H]1O`, for which the inhibition at 1 µg/mL in the experiment with Osteoclast [1] worked out at 65%. In the experiment with Osteoclast [2], this compound showed an inhibition at 0.1 µg/mL of 51%.

The compound `C[C@H]1O[C@@H](OC[C@H]2O[C@@H](Oc3c(-c4ccc(O)cc4)oc4cc(O)cc(O)c4c3=O)[C@H](O)[C@@H](O)[C@@H]2O)[C@@H](O)[C@@H](O)[C@@H]1O` showed an inhibition at 1 µg/mL in the experiment on Osteoclast [1] of 85%. The inhibition at 0.1 µg/mL with Osteoclast [2] amounted to 68%.

Regarding `COc1ccc(-c2oc3cc(O)cc(O)c3c(=O)c2O[C@@H]2O[C@H](CO[C@@H]3O[C@H](C)[C@@H](O)[C@H](O)[C@@H]3O)[C@@H](O)[C@H](O)[C@H]2O)cc1O`, in the experiment on Osteoclast [1], testing at 1 µg/mL gave an inhibition of 63%. Further, at 0.1 µg/mL the inhibition in the experiment on Osteoclast [2] was 40%.

`O=c1cc(-c2ccc(O)cc2)oc2cc(O)cc(O)c12` [APIGENIN] registered an inhibition at 1 µg/mL in the experiment on Osteoclast [1] of 65%. This compound also registered an inhibition at 0.1 µg/mL in the experiment with Osteoclast [2] of 45%.

For `O=c1c(O)c(-c2ccc(O)cc2)oc2cc(O)cc(O)c12` [KAEMPFEROL], in the experiment on Osteoclast [3], the IC50 (usually the concentration that inhibits the measured activity by half) turned out to be 1.6 µM.

The compound `O=c1c(O)c(-c2ccc(O)c(O)c2)oc2cc(O)cc(O)c12` [QUERCETIN] yielded an IC50 in the experiment with Osteoclast [3] of 5.3 µM.

As for `C[C@@H]1O[C@@H](Oc2c(-c3ccc(O)c(O)c3)oc3cc(O)cc(O)c3c2=O)[C@H](O)[C@H](O)[C@H]1O` [QUERCITRIN], 1 µg/mL produced 67% inhibition in the experiment with Osteoclast [1]. The compound further registered an inhibition at 0.1 µg/mL in the experiment with Osteoclast [2] of 56%.
